Experimental data of several laboratories.
Compare with care: the assays were run in different laboratories.
OPRD1: Delta-type opioid receptor (OPRD1, Homo sapiens, UniProt P41143)
OGT: UDP-N-acetylglucosamine--peptide N-acetylglucosaminyltransferase 110 kDa subunit (OGT, Homo sapiens, UniProt O15294)
HTR3A: 5-hydroxytryptamine receptor 3A (HTR3A, Homo sapiens, UniProt P46098)
gag-pol reverse transcriptase: Gag-Pol polyprotein, reverse transcriptase (gag-pol, Human immunodeficiency virus 1, UniProt P03366)
ADRA2A: Alpha-2A adrenergic receptor (ADRA2A, Homo sapiens, UniProt P08913)

SMILES | target | assay | system | setting | IC50 [µM]
CCC[C@H](CN[C@H](CNC)Cc1ccc(O)cc1)NCC1CCC(C)CC1 (some centres unmarked) | OPRD1 | cell-free assay |  |  | > 10
Cc1cc(C)nc(Nc2ncc(C(=O)NCCc3c(C)[nH]c4ccccc34)cn2)c1 | Cytochrome P450 2C19 (CYP2C19, Homo sapiens, UniProt P33261) | enzyme activity, inhibitor | human, liver microsomes |  | 11
CC(C)Cc1ccc([C@H](C)C(=O)O)cc1 | Histone acetyltransferase p300 (EP300, Homo sapiens, UniProt Q09472) | enzyme activity, inhibitor, mobility shift |  |  | ~6000
CC[C@H](C)[C@H](NC(=O)[C@H](CO)NC(=O)[C@H](Cc1ccc(O)cc1)NC(=O)[C@H](CCCCN)NC(=O)[C@@H]1CCCN1C(=O)[C@H](CCSC)NC(=O)[C@@H](N)Cc1ccccc1)C(=O)N[C@H](C(=O)N[C@@H](Cc1ccccc1)C(=O)O)[C@@H](C)CC | OGT | enzyme activity, inhibitor, fluorescence |  |  | 120
O=c1c(O)c(-c2ccc(O[C@@H]3O[C@H](CO)[C@@H](O)[C@H](O)[C@H]3O)c(O)c2)oc2cc(O)cc(O)c12 | Carbonic anhydrase 2 (CA2, Homo sapiens, UniProt P00918) | enzyme activity, inhibitor, absorbance |  |  | 0.0194
CN1CCN(C2=Nc3ccccc3Oc3ccc(Cl)cc32)CC1 | HTR3A | ligand displacement, radioligand |  |  | 0.377
CC(C)[C@H](CNCc1ccccc1)N1CCN(CCC2CC3CCC2C3)[C@@H](Cc2ccccc2)C1 (some centres unmarked) | OPRD1 | cell-free assay |  |  | > 10
Cc1cc(/C=C/C#N)cc(C)c1Nc1ccnc(Nc2ccc(C#N)cc2)n1 | gag-pol reverse transcriptase | enzyme activity, inhibitor |  |  | 0.0214
Cc1cn([C@@H]2CC[C@H](OC(C(=O)O)C(=O)O)C2)c(=O)[nH]c1=O (relative stereo) | gag-pol reverse transcriptase | enzyme activity, inhibitor, radiometric |  |  | 42
CC(CCc1ccccc1)NC(C)C(O)c1ccc(O)cc1 (centres unmarked) | ADRA2A | calcium signal, antagonist |  |  | 18.6
Cc1cn([C@@H]2C=C[C@H](OC(P(=O)(O)O)P(=O)(O)O)C2)c(=O)[nH]c1=O (relative stereo) | gag-pol reverse transcriptase | enzyme activity, inhibitor, radiometric |  |  | 204
CN1CCC(=C2c3ccccc3CCc3sccc32)CC1 | ADRA2A | ligand displacement, radioligand |  |  | 0.577
CCC[C@H](CNC)NC[C@H](Cc1ccc(O)cc1)NCCC1CCCC1 | OPRD1 | cell-free assay |  |  | > 10
CCOC(=O)c1cncn1[C@H](C)c1ccc(C2(C(F)(F)F)N=N2)cc1 | HTR3A | ion current, two-electrode voltage clamp |  | oocytes | 9
CNC[C@@H](Cc1ccc(O)cc1)N1CCN(CCc2cccc(C)c2)[C@@H](C(C)C)C1 | OPRD1 | cell-free assay |  |  | > 10
C[C@@H](NC(=O)[C@@H](N)Cc1ccc(O)cc1)C(=O)NCC(=O)N[C@H](CC(=O)NNC(=O)C[C@H](Cc1ccccc1)NC(=O)CNC(=O)[C@@H](C)NC(=O)[C@@H](N)Cc1ccc(O)cc1)Cc1ccccc1 | OPRD1 | ligand displacement, radioligand |  |  | 0.00145
CNC[C@H](Cc1ccc(O)cc1)NC[C@H](Cc1ccc(O)cc1)NCC1CCCCCC1 | OPRD1 | cell-free assay |  |  | > 10
CCN(CC)C(=O)C1CN2CCc3cc(OC)c(OC)cc3C2CC1OC(C)=O (centres unmarked) | ADRA2A | ligand displacement, radioligand |  |  | 0.825
CCCC[C@H](CNCc1ccccc1)N1CCN(CC(C)C)[C@H](Cc2ccc(O)cc2)C1 | OPRD1 | cell-free assay |  |  | > 10
CC[C@H](C)[C@H](NC(=O)[C@H](CO)NC(=O)[C@H](Cc1ccc(O)cc1)NC(=O)[C@H](CCCCN)NC(=O)[C@@H]1CCCN1C(=O)[C@H](CCSC)NC(=O)[C@H](Cc1ccccc1)NC(=O)[C@H](CCSC)NC(=O)[C@@H](NC(=O)[C@@H]1CCCN1C(=O)[C@H](Cc1ccccc1)NC(=O)[C@H](CC(=O)O)NC(=O)CNC(=O)[C@H](CCCCN)NC(=O)[C@@H](N)CCCCN)C(C)C)C(=O)N[C@H](C(=O)N[C@@H](Cc1ccccc1)C(=O)O)[C@@H](C)CC | OGT | enzyme activity, inhibitor, fluorescence |  |  | 5.3
